Source: PubChem (several laboratories)
Arrestin-AP2 inh – inhibitors of human beta-arrestin and AP2 interaction | 0.31% of 340,000 active | inhibition, % at 10 µM | AID 504490 | FITC-arrestin peptide / GST-AP2 beads, flow cytometry; AP2 beta2 appendage carries R879A mutation;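 active means inhibition above a set limit, near 3 SD of compounds lacking own fluorescence, cut at about 54% in these data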;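 further: plate controls were DMSO wells for no effect and 5 µM unlabelled arrestin peptide for full effect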
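System: GST-AP2 R879A glutathione beads; medium: PBS, Tween 20 0.05%, BSA 0.1%; reagent: fluorescein-tagged arrestin peptide at 50 nM final; schedule: pre-incubation 12 min, peptide binding 1 h, room temperature; detection: flow cytometry, FL1 (488/535 nm); read-out: inhibition as reduced fluorescein signal on beads, percent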
FAS TE block – blocks the thioesterase domain of human fatty acid synthase; P49327; recombinant FAS-TE, OMFH fluorogenic substrate, fluorescence endpoint; inhibition, % at 15 µM; 0.67% of 360,000 active; AID 602261;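 active means compounds whose normalised, plate-corrected inhibition of enzyme fluorescence in the single-dose primary screen is 50% or more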;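 further: 0% = DMSO with enzyme and 100% = substrate without enzyme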
iPSC survival up – increases survival of single human iPS cells | AID 602274 | 0.044% of 360,000 active | hiPSC single-cell survival, ATPlite luminescence; 100% = ROCK inhibitor wells, 0% = DMSO | survival enhancement, % at 20 µM; in the data active means survival enhancement above about 18%;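 further: cells exposed to compounds for 16 hours before the ATP read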
SENP1 inh – blocks the human SENP1 SUMO protease catalytic domain. 0.21% of 360,000 active. Q9P0U3. inhibition, % at 10 µM. recombinant SENP1 catalytic domain, CyPet-SUMO1-YPet FRET cleavage;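 active means inhibition at least 30% at 10 µM, raw YFP signal under a set limit, fluorescence ratio 0.5 to 1.5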;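 further: 0% = enzyme with DMSO and 100% = no enzyme wells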
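Test system: human SENP1 catalytic domain; medium: Tris pH 8 buffer plus EDTA, NaCl, BME, BSA, NP40, catalase; incubation: 50 min reaction at room temperature; technique: FRET, CFP and YFP emission; controls: no-enzyme low control and enzyme-plus-DMSO high control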
Cardio protect – protects H9c2 cardiomyocytes from peroxide injury. H2O2 injury protection, ATPLite, 2 h. protection from H2O2 cell death, % at 20 µM. 0.63% of 360,000 active. AID 588492;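 active means compounds giving at least 50% protection of heart cells from peroxide-induced death in the single-dose screen, raw or plate-pattern-corrected value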;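 further: 0% = DMSO wells with peroxide and 100% = DMSO wells without peroxide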
NR3A LBD binder – modulates the human NR3A ligand-binding domain. NR3A LBD differential scanning fluorimetry, Tm shift; 0% = protein alone, 100% = glycine-bound protein. 2.5% of 340,000 active. Tm shift relative to glycine control, % at 25 µM;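 active means melting temperature shift of at least 10% of the positive control shift, at one fixed dose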
Numbers without * were called inactive; x = no result given; ! = a repeat was not active. In the library only some 4% were active in any assay of this set; here they are far more common.

SMILES | Arrestin-AP2 inh | FAS TE block | iPSC survival up | SENP1 inh | Cardio protect | NR3A LBD binder
CC(OC(=O)c1ccc(NS(=O)(=O)c2ccc3[nH]c(=O)[nH]c3c2)cc1)C(N)=O (stereo not drawn) | -5 | -4 | 0 | -1 | -1 | 2
Cc1cnc(CNc2nc3cc(-c4ccccc4C)sc3c(=O)n2C)cn1 | x | 10 | 3 | 3 | 8 | x
O=c1c2ccccc2nc(COc2ccccc2)n1/N=C/c1cn[nH]c1-c1ccccc1 | 10 | -1 | 0 | 0 | 45 | -3
O=[N+]([O-])c1cc(C(F)(F)F)ccc1NCCc1c[nH]c2ccc(O)cc12 | 26 | 28 | -2 | 3 | -20 | 29*
CC(=O)c1sc(N/N=C\c2cccc(Br)c2)nc1C | -2 | 17 | -1 | -28 | 22 | 3
O=C(O)c1nc2nc(Cl)c(Cl)nc2[nH]1 | 1 | -3 | 0 | -28 | -6 | 14*
CCCCCN(C(=O)CCC(=O)OC(C)C(=O)Nc1ccccc1C)c1c(N)n(CCCC)c(=O)[nH]c1=O (stereo not drawn) | x | -5 | -1 | 4 | -1 | x
CC1(Oc2ccccc2)CCN(Cc2csc3ccccc23)C1 (stereo not drawn) | x | 15 | -2 | 3 | -2 | x
CCc1nc2ccc(C(=O)N(C)Cc3ccccc3)cn2c1N(C)Cc1ccc(OC)cc1 | x | 3 | -1 | -3 | -1 | x
CCOc1ccc(C(C)=O)cc1COC(=O)c1cc([N+](=O)[O-])ccc1N1CCOCC1 | -8 | 38 | 0 | 2 | 15 | 6
CC(Oc1ccc(Cl)cc1Cl)c1nc(-c2ccc(NC(=O)c3cccnc3)cc2)no1 (stereo not drawn) | 2 | 20 | -1 | -2 | -10 | 12*
COC(=O)[C@]12CCCCC=C1N(Cc1ccccc1)C(=O)[C@H](CC(=O)NCC1CCCCC1)C2 | x | 6 | -1 | 3 | x | x
Cc1ccccc1NC(=O)COC(=O)c1cccnc1 | 23 | -5 | 2 | -4 | 3 | -9
O=C(Nc1cccc([N+](=O)[O-])c1)C1CC(=O)N(C2CCCCC2)C1 (stereo not drawn) | -3 | 18 | 1 | -2 | -2 | 14*
COc1cc(OC)c(-c2nn3c(-c4ccco4)nnc3s2)cc1OC | 22 | -4 | 1 | -2 | 74* | -1
Cc1cccc(NC(=S)NCCc2c[nH]c3ccccc23)c1 | 0 | 2 | -2 | -2 | -4 | 28*
O=C(CCc1ccccc1)NNC(=O)Nc1ccc(Br)cc1 | 23 | 2 | 0 | -1 | -11 | 12*
COc1cc(/C=N/c2oc(-c3ccccc3)cc2C#N)ccc1O | -1 | 2 | -3 | 0 | 6 | 33*
O=c1cc(CN2CCN(S(=O)(=O)c3ccc4c(c3)OCCO4)CC2)c2ccc(O)cc2o1 | 9 | 6 | -3 | -26 | 25 | -4
CC1(C(=O)Nc2cccc(NS(C)(=O)=O)c2)CCN1Cc1ccccc1OC(F)F (stereo not drawn) | x | 4 | -2 | 1 | -5 | x
COCCCN1C(=O)C(CC(=O)NCC2CCCCC2)CC(C(=O)N(C(C)C)C(C)C)=C1C (stereo not drawn) | x | -5 | -1 | 2 | -2 | x
CCCCC(CCC(=O)O)(C(=O)OCC)c1csc(Nc2ccc(C)cc2)n1 (stereo not drawn) | -10 | 0 | -1 | 2 | 7 | -2
O=C(c1cccc(Br)c1)N1CCN(C(=O)N2CCCCC2)CC1 | 30 | -7 | 3 | 3 | 2 | 0
O=C(CSc1nnnn1C1CCCCC1)Nc1ccc(F)cc1 | 7 | -8 | 2 | -2 | -6 | 18*
O=C(Nc1cccc(-c2nc3ccccc3[nH]2)c1)c1cccc(NC(=O)c2ccco2)c1 | 2 | 1 | -2 | 0 | -16 | 20*
SMILES | Arrestin-AP2 inh | FAS TE block | iPSC survival up | SENP1 inh | Cardio protect | NR3A LBD binder
Cc1ccc(NC(=O)N/C=C/c2ccc(Cl)cc2)cc1 | 1 | 0 | -4 | 0 | 5 | 16*
O=C(O)c1ccc(-c2noc(-c3cccc(C(F)(F)F)c3)n2)cc1 | 8 | -10 | 5 | 1 | 0 | 13*
O=C(N/N=C/c1ccc(O)c2ncccc12)c1cccc(Br)c1 | -8 | 8 | -3 | 52* | -1 | 9
CC(C)Cn1c(N)c(C(=O)COC(=O)c2cc(F)cc(F)c2)c(=O)n(C)c1=O | 21 | 10 | 1 | -1 | -13 | 0
Cc1cnc(NC(=O)Nc2ccc(Cl)cc2)s1 | 13 | 8 | -1 | 0 | -15 | 26*
CC(/C=N/NC(=O)c1cccc(F)c1)=C\c1ccccc1 | 3 | 4 | 0 | 1 | -12 | 5
CC(C)COc1ccc(C(=O)N/C(=C\c2cccc([N+](=O)[O-])c2)C(=O)OC(C)C)cc1 | 0 | 48 | 5 | 1 | -7 | -7
COCCOc1ccc(C(F)(F)F)cc1NC(=O)COC(=O)Cc1c[nH]c2ccccc12 | 40 | 25 | -1 | -2 | -6 | 21*
C[C@@H]1CN([C@H](C)CO)S(=O)(=O)c2ccc(C#Cc3ccccc3F)cc2O[C@H]1CN(C)C(=O)c1ccc2c(c1)OCO2 | x | 38 | -2 | -24 | 106* | x
COc1ccc(NC(=O)Nc2ccc3nc([C@@H]4O[C@H](CO)[C@@H](O)[C@H](O)[C@H]4O)[nH]c3c2)cc1OC1CCCC1 | x | -1 | 0 | 0 | -4 | x
O=C(c1cccs1)N1C[C@@H](n2cc(C3CC3)nn2)[C@H](O)C[C@@H]1c1ccc(Cl)cc1 | x | -9 | 2 | 0 | 4 | x
COc1ccccc1NC(=O)Nc1nc(CC(=O)Nc2ccc(OC)c(OC)c2)cs1 | 2 | 10 | 0 | -1 | 44 | 17*
COc1cc(/C=N/Nc2ccc(C(=O)O)cc2)cc(OC)c1OC | 10 | 4 | 2 | -2 | 17 | -4
COCCN1C(=O)COc2ccccc2C1C(=O)Nc1ccc2c(c1)OCCO2 (stereo not drawn) | x | -10 | -1 | 1 | x | x
CCC(c1nnnn1Cc1ccco1)N(Cc1ccccc1OC)Cc1cc2cc(C)ccc2[nH]c1=O (stereo not drawn) | -1 | 22 | -2 | -34 | -23 | -13
c1ccc(-c2cc(-c3ccncc3)nc3ccc4ccccc4c23)cc1 | -1 | 33 | 1 | 2 | 10 | 22*
Cc1ccc(S(=O)(=O)CC(=O)c2ccc([N+](=O)[O-])cc2)cc1 | 10 | 17 | 0 | 2 | 4 | -1
CC(=O)c1cccc(CN2CCCC(C(=O)Nc3cccc(-n4cccn4)c3)C2)c1 (stereo not drawn) | -18 | 1 | 0 | -1 | -1 | 10*
COc1ccc2[nH]c(=O)c(CN(Cc3ccco3)C(c3nnnn3Cc3ccccc3)C(C)C)cc2c1 (stereo not drawn) | -4 | -2 | -1 | -9 | 51* | -1
Cc1ccc(-c2nc(SCC(=O)Nc3cc(S(=O)(=O)N4CCCCC4)ccc3Cl)n[nH]2)cc1 | 5 | -55 | 4 | -1 | -27 | 12*
NC(=O)c1ccsc1NC(=O)COC(=O)Cc1c[nH]c2ccccc12 | 33 | -3 | 0 | -2 | -15 | 26*
Oc1ccccc1C1CC(c2cccs2)=NC(c2ccc(Cl)cc2)N1 (stereo not drawn) | 1 | 10 | -1 | -44 | -28 | 10*
CC(=O)Oc1ccc(C(=O)OCC(=O)c2c(N)n(C)c(=O)n(C)c2=O)cc1OC(C)=O | -4 | -1 | 0 | 2 | 65* | 0
